Assay results published in the M2OR odorant receptor database.

Columns and labels:
Details in all cases: stereoisomer not certain
UniProt L7N1Y8 = molecular target: UniProt L7N1Y8
Method in brief: (§1)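 Each receptor–molecule pair is labelled responsive or non-responsive (inactive) according to whether the original authors judged the measured signal statistically different from baseline. The data were taken from the main text and supplementary material of published papers and checked for typos and inconsistencies. Assay methods differed by source, with transient luciferase assays in mammalian cell lines being common.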

UniProt Q7TQV4 = molecular target: T1, UniProt Q7TQV4
T1 sequence (whole entry): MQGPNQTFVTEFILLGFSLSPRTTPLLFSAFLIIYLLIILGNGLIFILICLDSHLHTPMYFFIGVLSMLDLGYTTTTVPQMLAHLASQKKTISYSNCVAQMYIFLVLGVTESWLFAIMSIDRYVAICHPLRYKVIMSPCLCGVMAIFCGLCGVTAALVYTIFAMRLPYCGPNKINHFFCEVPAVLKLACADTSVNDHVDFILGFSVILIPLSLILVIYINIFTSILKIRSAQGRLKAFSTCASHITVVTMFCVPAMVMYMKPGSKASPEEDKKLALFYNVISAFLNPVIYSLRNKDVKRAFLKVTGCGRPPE
Method in brief: as §1

UniProt L7MU75 = molecular target: T2, UniProt L7MU75
T2 sequence (whole entry): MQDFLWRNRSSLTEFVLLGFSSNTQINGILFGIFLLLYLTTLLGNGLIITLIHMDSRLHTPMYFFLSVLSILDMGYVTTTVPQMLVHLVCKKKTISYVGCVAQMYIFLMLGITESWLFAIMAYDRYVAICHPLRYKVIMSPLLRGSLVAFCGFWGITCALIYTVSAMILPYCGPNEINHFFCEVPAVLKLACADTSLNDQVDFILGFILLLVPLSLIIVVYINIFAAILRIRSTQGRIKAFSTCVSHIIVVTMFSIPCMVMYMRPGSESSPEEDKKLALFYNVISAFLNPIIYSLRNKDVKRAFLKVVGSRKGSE
Method in brief: as §1

UniProt L7N210 = molecular target: T3, UniProt L7N210
T3 sequence (whole entry): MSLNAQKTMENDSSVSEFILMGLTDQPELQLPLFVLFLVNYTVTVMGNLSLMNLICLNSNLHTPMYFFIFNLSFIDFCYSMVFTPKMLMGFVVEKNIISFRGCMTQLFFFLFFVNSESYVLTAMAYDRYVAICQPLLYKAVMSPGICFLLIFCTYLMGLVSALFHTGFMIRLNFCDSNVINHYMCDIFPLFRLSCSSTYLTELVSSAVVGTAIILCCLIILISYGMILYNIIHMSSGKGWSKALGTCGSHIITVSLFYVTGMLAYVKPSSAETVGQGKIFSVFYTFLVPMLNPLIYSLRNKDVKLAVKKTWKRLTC
Method in brief: as §1

UniProt Q3KPB0 = molecular target: T4, UniProt Q3KPB0
T4 sequence (whole entry): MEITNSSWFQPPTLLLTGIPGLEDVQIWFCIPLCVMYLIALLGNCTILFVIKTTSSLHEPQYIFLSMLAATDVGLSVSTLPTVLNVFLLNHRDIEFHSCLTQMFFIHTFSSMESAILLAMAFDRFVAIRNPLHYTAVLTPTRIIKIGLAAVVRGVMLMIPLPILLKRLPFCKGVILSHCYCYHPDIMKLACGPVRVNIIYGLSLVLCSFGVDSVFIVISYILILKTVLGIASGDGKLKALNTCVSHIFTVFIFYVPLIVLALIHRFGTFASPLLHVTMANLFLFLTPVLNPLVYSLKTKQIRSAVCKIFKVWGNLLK
Method in brief: as §1

UniProt Q3U0P3 = molecular target: T5, UniProt Q3U0P3
T5 sequence (whole entry): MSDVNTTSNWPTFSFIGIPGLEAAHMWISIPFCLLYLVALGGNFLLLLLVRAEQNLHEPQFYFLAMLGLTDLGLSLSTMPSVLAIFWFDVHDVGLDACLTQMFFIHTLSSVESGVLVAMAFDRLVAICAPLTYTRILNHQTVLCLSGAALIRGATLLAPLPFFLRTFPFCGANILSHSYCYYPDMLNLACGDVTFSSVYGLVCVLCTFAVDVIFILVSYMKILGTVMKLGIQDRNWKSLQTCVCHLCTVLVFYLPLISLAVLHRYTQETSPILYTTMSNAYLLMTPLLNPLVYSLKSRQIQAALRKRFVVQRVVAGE
Method in brief: as §1

UniProt Q7TQU8 = molecular target: T6, UniProt Q7TQU8
T6 sequence (whole entry): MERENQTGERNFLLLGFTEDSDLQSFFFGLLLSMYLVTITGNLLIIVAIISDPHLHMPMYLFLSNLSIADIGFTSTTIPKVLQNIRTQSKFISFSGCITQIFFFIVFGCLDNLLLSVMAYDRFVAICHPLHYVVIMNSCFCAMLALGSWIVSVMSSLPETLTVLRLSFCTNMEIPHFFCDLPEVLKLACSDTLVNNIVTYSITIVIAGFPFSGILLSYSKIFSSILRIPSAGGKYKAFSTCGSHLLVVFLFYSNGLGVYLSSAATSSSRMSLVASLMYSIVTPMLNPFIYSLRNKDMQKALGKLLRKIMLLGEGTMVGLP
Method in brief: as §1

Measured: odorant receptor agonist call

Sequence of UniProt L7N1Y8 (L7N1Y8 as listed by the source): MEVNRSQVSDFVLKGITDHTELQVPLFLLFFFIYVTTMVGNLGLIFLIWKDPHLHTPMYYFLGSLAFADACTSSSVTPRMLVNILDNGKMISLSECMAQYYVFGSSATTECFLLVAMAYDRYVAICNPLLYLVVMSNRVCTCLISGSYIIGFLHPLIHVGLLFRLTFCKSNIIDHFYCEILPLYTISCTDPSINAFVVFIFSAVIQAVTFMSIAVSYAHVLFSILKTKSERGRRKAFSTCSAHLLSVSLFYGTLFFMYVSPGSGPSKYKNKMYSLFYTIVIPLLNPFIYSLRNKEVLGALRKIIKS

O=c1ccc2ccccc2o1
active: UniProt L7N1Y8 | UniProt Q7TQV4

CCCCCC(C=O)=Cc1ccccc1
not listed: UniProt L7N1Y8 | UniProt Q7TQV4
inactive: all other assays above

O=C([O-])CCCCCCCC(=O)[O-].[H+].[H+]
not listed: UniProt L7N1Y8 | UniProt Q7TQV4
inactive: all other assays above

C=CC(=O)CCCCC
not listed: UniProt L7N1Y8 | UniProt Q7TQV4
inactive: all other assays above

c1ccc2ncccc2c1
active: UniProt L7MU75 | UniProt L7N210
inactive: UniProt Q3KPB0 | UniProt Q3U0P3 | UniProt Q7TQU8

CCCCCOC(=O)CCC
not listed: UniProt L7N1Y8 | UniProt Q7TQV4
inactive: all other assays above

CCOC(=O)C(C)CC (configuration not stated)
not listed: UniProt L7N1Y8 | UniProt Q7TQV4
inactive: all other assays above

CNc1ccccc1C(=O)OC
active: UniProt L7N210
inactive: UniProt L7MU75 | UniProt Q3KPB0 | UniProt Q3U0P3 | UniProt Q7TQU8

CC1(C)CC(=O)CC(=O)C1
not listed: UniProt L7N1Y8 | UniProt Q7TQV4
inactive: all other assays above

CC=Cc1ccc(OC)cc1
not listed: UniProt L7N1Y8 | UniProt Q7TQV4
inactive: all other assays above

Cc1occc1SSc1ccoc1C
inactive: UniProt L7MU75 | UniProt L7N210 | UniProt Q3KPB0 | UniProt Q3U0P3
active: UniProt Q7TQU8

CC=CC(=O)C1=C(C)CCCC1(C)C
not listed: UniProt L7N1Y8 | UniProt Q7TQV4
inactive: all other assays above

C1CCOC1
not listed: UniProt L7N1Y8 | UniProt Q7TQV4
inactive: all other assays above

CCCCCC(=Cc1ccccc1)C(OC)OC
not listed: UniProt L7N1Y8 | UniProt Q7TQV4
inactive: all other assays above

CCOC(=O)CC(C)C
not listed: UniProt L7N1Y8 | UniProt Q7TQV4
inactive: all other assays above

O=C([O-])CCCCCCC(=O)[O-].[H+].[H+]
not listed: UniProt L7N1Y8 | UniProt Q7TQV4
inactive: all other assays above

CCCC(C)C(=O)OCC (configuration not stated)
not listed: UniProt L7N1Y8 | UniProt Q7TQV4
inactive: all other assays above

Cc1ccc2c(c1)OCC(=O)CO2
not listed: UniProt L7N1Y8 | UniProt Q7TQV4
inactive: all other assays above

CC(=O)C=CC1=C(C)CCCC1(C)C
not listed: UniProt L7N1Y8 | UniProt Q7TQV4
inactive: all other assays above

CCCCCCC(C=O)=Cc1ccccc1
not listed: UniProt L7N1Y8 | UniProt Q7TQV4
inactive: all other assays above

CCSCC
not listed: UniProt L7N1Y8 | UniProt Q7TQV4
inactive: all other assays above

CSSCc1ccco1
not listed: UniProt L7N1Y8 | UniProt Q7TQV4
inactive: all other assays above

C=CC(=C)CCC=C(C)CCC=C(C)C
not listed: UniProt L7N1Y8 | UniProt Q7TQV4
inactive: all other assays above

CCC=CCCC=CC=O
not listed: UniProt L7N1Y8 | UniProt Q7TQV4
inactive: all other assays above

CSSSC
not listed: UniProt L7N1Y8 | UniProt Q7TQV4
inactive: all other assays above

CCCCCCCCCC=CC=O
not listed: UniProt L7N1Y8 | UniProt Q7TQV4
inactive: all other assays above

CCc1ccc(O)cc1
inactive: UniProt L7MU75 | UniProt Q3KPB0 | UniProt Q3U0P3 | UniProt Q7TQU8
active: UniProt L7N210

CC(=O)OCCc1ccccc1
active: UniProt L7N210
inactive: UniProt L7MU75 | UniProt Q3KPB0 | UniProt Q3U0P3 | UniProt Q7TQU8

Cc1ccc(C(C)C)c(O)c1
not listed: UniProt L7N1Y8 | UniProt Q7TQV4
inactive: all other assays above

CCC=CCCCCC=O
not listed: UniProt L7N1Y8 | UniProt Q7TQV4
inactive: all other assays above

CC(=O)OC1(C)CCC23CC1C(C)(C)C2CCC3C (configuration not stated)
active: UniProt Q3U0P3 | UniProt Q7TQU8
inactive: UniProt L7MU75 | UniProt L7N210 | UniProt Q3KPB0

CC(CC=O)CCCC(C)(C)O (configuration not stated)
not listed: UniProt L7N1Y8 | UniProt Q7TQV4
inactive: all other assays above

O=C(O)CCCCCBr
not listed: UniProt L7N1Y8 | UniProt Q7TQV4
inactive: all other assays above

CCCCCCCOC(=O)C(C)C
not listed: UniProt L7N1Y8 | UniProt Q7TQV4
inactive: all other assays above

OCCc1ccccc1
not listed: UniProt L7N1Y8 | UniProt Q7TQV4
inactive: all other assays above

C=C(CC)CCCC(C)(C)O
not listed: UniProt L7N1Y8 | UniProt Q7TQV4
inactive: all other assays above

CC1CC=CCCCCCCCCCC(=O)C1 (configuration not stated)
not listed: UniProt L7N1Y8 | UniProt Q7TQV4
inactive: all other assays above

C=CC(=C)CCC=C(C)C
not listed: UniProt L7N1Y8 | UniProt Q7TQV4
inactive: all other assays above

CCCCCCC(=O)OCCCC
not listed: UniProt L7N1Y8 | UniProt Q7TQV4
inactive: all other assays above

COc1ccccc1
not listed: UniProt L7N1Y8 | UniProt Q7TQV4
inactive: all other assays above

OCC=Cc1ccccc1
active: UniProt L7N210
inactive: UniProt L7MU75 | UniProt Q3KPB0 | UniProt Q3U0P3 | UniProt Q7TQU8

CCC(C)O (configuration not stated)
not listed: UniProt L7N1Y8 | UniProt Q7TQV4
inactive: all other assays above

C=C(C)C1CCC2(C)OC2C1 (configuration not stated)
not listed: UniProt L7N1Y8 | UniProt Q7TQV4
inactive: all other assays above

CCN(CC)CC
not listed: UniProt L7N1Y8 | UniProt Q7TQV4
inactive: all other assays above
